Measured values as given in ChEMBL document CHEMBL4130509, “Sesquiterpenes from the Endophyte Glomerella cingulata” (J Nat Prod, 2017).
Active and inactive are the calls of the source. The rule behind the calls is not given here.

Columns and labels:
BV-2 [1] = assay: Antiinflammatory activity against mouse BV2 cells assessed as inhibition of LPS-induced nitric oxide production after 24 hrs by griess assay; type: functional, cell-based; details: BV-2, 24 h
In short: (§1)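 BV2 cells preincubated 24 h, then exposed to compounds and stimulated with LPS (E. coli 055:B5) for 24 h. Supernatant mixed with equal volume Griess reagent, 5 min at room temperature in the dark; absorbance read at 540 nm for NO. Curcumin as positive control.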

Bel-7402 = assay: Cytotoxicity against human Bel7402 cells by MTT assay; type: functional, cell-based
Homo sapiens = species: Homo sapiens; assay: Cytotoxicity against human […] cells by MTT assay; type: functional, cell-based
A2780 = assay: Cytotoxicity against human A2780 cells by MTT assay; type: functional, cell-based
HCT-8 = assay: Cytotoxicity against human HCT8 cells by MTT assay; type: functional, cell-based
BV-2 [2] = assay: Antiinflammatory activity against mouse BV2 cells assessed as inhibition of LPS-induced nitric oxide production at 1 uM after 24 hrs by griess assay relative to control; type: functional; details: BV-2, 24 h; in short: as §1
A549 = assay: Cytotoxicity against human A549 cells by MTT assay; type: functional, cell-based
HCT-116 = assay: Cytotoxicity against human HCT116 cells by MTT assay; type: functional, cell-based

Row | SMILES | IC50 (BV-2 [1]) [µM] | Activity (Bel-7402) | Activity (Homo sapiens) | Activity (A2780) | Activity (HCT-8) | inhibition at 1 µM (BV-2 [2]) [%] | Activity (A549) | Activity (HCT-116)
1 | COc1cc(/C=C/C(=O)CC(=O)/C=C/c2ccc(O)c(OC)c2)ccc1O [CURCUMIN] | 4 | – | – | – | – | – | – | –
2 | CC1=C2C[C@@]3(C)C(=C[C@]2(O)OC1=O)C(=O)C=C[C@@H]3C | – | inactive | inactive | inactive | inactive | 29.4 | inactive | inactive
3 | CC(=O)O[C@H]1[C@@H]2O[C@H]2[C@H]2C[C@@]3(O)OC[C@@]4(C)O[C@]43C[C@]2(C)[C@H]1C | – | inactive | inactive | inactive | inactive | – | inactive | inactive
4 | CC(=O)O[C@H]1[C@H]2O[C@H]2C2=CC(=O)[C@]3(C[C@]2(C)[C@H]1C)O[C@]3(C)C=O | – | inactive | inactive | inactive | inactive | – | inactive | inactive
5 | CO[C@@]12OC(=O)C(C)=C1C[C@@]1(C)[C@H](C(=O)C=C[C@@H]1C)[C@@H]2O | – | inactive | inactive | inactive | inactive | – | inactive | inactive
6 | CO[C@]12C=C3C(=O)C=C[C@H](C)[C@@]3(C)CC1=C(C)C(=O)O2 | – | inactive | inactive | inactive | inactive | 36.1 | inactive | inactive
7 | C=C(C)[C@@H]1C[C@@]2(C)C(=CC1=O)[C@@H]1O[C@@H]1[C@H](O)[C@@H]2C | – | inactive | inactive | inactive | inactive | – | inactive | inactive
8 | COC(=O)[C@H]1CCC(=O)N1Cc1cc(OC)c2c(OC)cc3cc(OCc4ccccc4)ccc3c2c1 | – | inactive | inactive | inactive | inactive | – | inactive | inactive
9 | COC(=O)[C@@H](C)c1cc2c(cc1O)C(=O)C=CC2(C)C | – | inactive | inactive | inactive | inactive | 50.6 | inactive | inactive
